ChEMBL document CHEMBL1148546, “3-Arylpiperazinylethyl-1H-pyrrolo[2,3-d]pyrimidine-2,4(3H,7H)-dione derivatives as novel, high-affinity and selective alpha(1)-adrenoceptor ligands” (Bioorg Med Chem Lett, 2006)
pKi: −log10 of the molar value.

Legend:
[1] = biological target: T1, Adrenergic receptor alpha-1 (Homo sapiens, UniProt P35348+P25100+P35368); assay: Binding affinity to adrenergic alpha-1 receptor; assay type: protein assay
T1 sequence (P35348 whole entry): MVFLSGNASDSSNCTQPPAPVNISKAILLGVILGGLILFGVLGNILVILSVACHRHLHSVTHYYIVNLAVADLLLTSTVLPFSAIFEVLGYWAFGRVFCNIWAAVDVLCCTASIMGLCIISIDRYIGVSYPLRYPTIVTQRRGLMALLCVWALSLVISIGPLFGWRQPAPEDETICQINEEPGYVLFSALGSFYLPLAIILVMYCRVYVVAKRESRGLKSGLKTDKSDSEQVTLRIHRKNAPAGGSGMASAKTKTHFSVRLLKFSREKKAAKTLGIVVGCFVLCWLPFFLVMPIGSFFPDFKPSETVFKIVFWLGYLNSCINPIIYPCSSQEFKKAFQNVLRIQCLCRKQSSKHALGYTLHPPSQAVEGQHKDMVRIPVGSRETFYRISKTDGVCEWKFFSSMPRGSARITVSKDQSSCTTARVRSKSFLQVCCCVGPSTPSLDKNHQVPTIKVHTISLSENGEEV
T1 sequence (P25100 whole entry): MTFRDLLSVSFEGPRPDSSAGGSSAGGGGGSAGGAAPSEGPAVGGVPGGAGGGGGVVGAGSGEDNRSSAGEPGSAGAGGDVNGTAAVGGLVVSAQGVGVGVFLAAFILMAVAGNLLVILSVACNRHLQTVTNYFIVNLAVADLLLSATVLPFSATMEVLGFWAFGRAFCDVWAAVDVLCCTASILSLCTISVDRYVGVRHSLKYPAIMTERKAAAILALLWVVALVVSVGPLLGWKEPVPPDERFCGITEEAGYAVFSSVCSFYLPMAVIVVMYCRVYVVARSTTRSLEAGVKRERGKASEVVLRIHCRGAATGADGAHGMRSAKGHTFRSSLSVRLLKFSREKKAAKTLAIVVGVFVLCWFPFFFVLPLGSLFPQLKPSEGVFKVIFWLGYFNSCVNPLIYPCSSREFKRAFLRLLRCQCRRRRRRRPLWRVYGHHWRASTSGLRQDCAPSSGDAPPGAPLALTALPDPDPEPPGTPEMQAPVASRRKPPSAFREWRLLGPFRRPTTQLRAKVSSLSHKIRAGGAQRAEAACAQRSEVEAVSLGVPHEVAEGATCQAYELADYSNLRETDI
T1 sequence (P35368 whole entry): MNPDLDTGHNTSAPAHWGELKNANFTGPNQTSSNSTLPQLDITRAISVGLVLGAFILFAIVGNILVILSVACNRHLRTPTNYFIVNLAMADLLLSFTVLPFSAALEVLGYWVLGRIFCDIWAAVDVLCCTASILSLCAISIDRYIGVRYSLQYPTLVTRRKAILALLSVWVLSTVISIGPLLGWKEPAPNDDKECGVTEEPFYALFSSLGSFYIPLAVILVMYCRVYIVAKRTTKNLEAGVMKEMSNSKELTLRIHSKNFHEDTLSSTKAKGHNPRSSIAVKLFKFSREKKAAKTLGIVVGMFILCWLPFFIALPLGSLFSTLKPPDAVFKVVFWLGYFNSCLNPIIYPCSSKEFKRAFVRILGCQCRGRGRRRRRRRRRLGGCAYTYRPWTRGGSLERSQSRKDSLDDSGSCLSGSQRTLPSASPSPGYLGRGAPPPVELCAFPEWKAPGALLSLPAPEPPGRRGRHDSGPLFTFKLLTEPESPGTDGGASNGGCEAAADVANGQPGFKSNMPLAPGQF

[2] = biological target: T2, 5-hydroxytryptamine receptor 1A (Homo sapiens, UniProt P08908); assay: Binding affinity to 5HT1A
T2 sequence (P08908 whole entry): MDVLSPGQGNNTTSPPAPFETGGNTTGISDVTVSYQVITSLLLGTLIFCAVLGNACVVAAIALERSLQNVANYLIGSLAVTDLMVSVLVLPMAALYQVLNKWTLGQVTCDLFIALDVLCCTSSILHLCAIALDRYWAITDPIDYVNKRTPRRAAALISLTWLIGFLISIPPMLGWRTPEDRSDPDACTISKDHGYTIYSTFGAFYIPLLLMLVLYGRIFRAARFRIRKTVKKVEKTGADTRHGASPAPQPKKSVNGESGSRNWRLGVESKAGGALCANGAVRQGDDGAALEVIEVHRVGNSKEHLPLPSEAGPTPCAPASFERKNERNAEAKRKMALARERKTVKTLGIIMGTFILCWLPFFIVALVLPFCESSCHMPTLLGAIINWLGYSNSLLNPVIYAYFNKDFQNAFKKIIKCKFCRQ

Homo sapiens [3] = species: Homo sapiens; assay: Selectivity for 5HT1A over adrenergic alpha-1 receptor
Procedure, shortened: (§1)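 Selectivity is the ratio of Ki at 5-HT1A, D1 or D2 to Ki at α1. Ki values are means (±SD) of three separate experiments.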

D(2) dopamine receptor = D(2) dopamine receptor (Homo sapiens, UniProt P14416); assay: Binding affinity to dopamine D2 receptor
D(2) dopamine receptor, sequence (P14416 whole entry): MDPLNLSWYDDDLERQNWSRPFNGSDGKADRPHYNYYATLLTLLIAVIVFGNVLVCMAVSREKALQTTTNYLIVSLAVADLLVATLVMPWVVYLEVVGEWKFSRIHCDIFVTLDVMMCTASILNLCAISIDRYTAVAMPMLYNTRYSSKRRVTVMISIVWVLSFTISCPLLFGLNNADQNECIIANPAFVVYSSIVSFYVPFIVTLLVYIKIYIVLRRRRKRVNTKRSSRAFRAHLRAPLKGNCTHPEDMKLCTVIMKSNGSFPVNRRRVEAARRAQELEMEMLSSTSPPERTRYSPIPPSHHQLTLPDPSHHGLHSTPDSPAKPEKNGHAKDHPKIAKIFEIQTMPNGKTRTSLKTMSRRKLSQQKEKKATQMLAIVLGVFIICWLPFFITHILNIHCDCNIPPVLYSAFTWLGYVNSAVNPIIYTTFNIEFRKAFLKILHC

[4] = Selectivity for dopamine D2 over adrenergic alpha-1 receptor; procedure, shortened: as §1
D(1A) dopamine receptor = D(1A) dopamine receptor (Homo sapiens, UniProt P21728); assay: Binding affinity to dopamine D1 receptor
D(1A) dopamine receptor, sequence (P21728 whole entry): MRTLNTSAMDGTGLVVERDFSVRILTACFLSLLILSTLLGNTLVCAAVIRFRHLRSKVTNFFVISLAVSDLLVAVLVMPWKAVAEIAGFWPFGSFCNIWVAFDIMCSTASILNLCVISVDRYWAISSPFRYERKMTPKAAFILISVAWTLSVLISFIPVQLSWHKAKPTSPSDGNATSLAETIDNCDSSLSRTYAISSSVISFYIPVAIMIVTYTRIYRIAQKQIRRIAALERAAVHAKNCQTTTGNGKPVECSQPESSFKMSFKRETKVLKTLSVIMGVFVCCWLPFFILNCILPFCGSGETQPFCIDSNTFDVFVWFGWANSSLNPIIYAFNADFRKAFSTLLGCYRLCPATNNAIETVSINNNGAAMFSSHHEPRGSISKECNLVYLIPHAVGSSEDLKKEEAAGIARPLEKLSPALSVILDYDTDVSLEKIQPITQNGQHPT

Homo sapiens [5] = species: Homo sapiens; assay: Selectivity for dopamine D1 over adrenergic alpha-1 receptor; procedure, shortened: as §1

Compound | Ki [1] [nM] | pKi [2] | Ratio Ki (Homo sapiens [3]) | pKi (D(2) dopamine receptor) | Ratio Ki [4] | pKi (D(1A) dopamine receptor) | Ratio Ki (Homo sapiens [5])
Cc1ccccc1-c1cc2c(=O)n(CCN3CCN(c4ccccc4Cl)CC3)c(=O)[nH]c2[nH]1 | 2.8 | 5.84 | 518 | 6.20 | 224 | 5.98 | 371
COc1ccccc1N1CCN(CCn2c(=O)[nH]c3[nH]c(-c4ccc(C)cc4)cc3c2=O)CC1 | 4.97 | 6.48 | 67 |  |  |  | 
COc1ccc(-c2cc3c(=O)n(CCN4CCN(c5ccccc5OC)CC4)c(=O)[nH]c3[nH]2)cc1 | 5.47 | 6.95 | 21 |  |  |  | 
O=c1[nH]c2[nH]c(-c3ccccc3Cl)cc2c(=O)n1CCN1CCN(c2ccccc2Cl)CC1 | 6.28 | 7.19 | 10 | 6.45 | 57 | 6.25 | 90
COc1ccccc1N1CCN(CCn2c(=O)[nH]c3[nH]c(-c4ccc(Cl)cc4)cc3c2=O)CC1 | 4.08 | 6.40 | 98 |  |  |  | 
COc1ccccc1N1CCN(CCn2c(=O)[nH]c3[nH]c(-c4ccccc4Cl)cc3c2=O)CC1 | 2.18 | 7.72 | 8.8 |  |  |  | 
COc1ccccc1N1CCN(CCn2c(=O)[nH]c3[nH]c(-c4ccccc4)cc3c2=O)CC1 | 1.99 | 6.91 | 61 |  |  |  | 

The remaining lines, values ahead:

Ki [1] [nM] | pKi [2] | Ratio Ki (Homo sapiens [3]) | pKi (D(2) dopamine receptor) | Ratio Ki [4] | pKi (D(1A) dopamine receptor) | Ratio Ki (Homo sapiens [5]) | Compound
1.19 | 6.53 | 248 |  |  |  |  | COc1ccccc1N1CCN(CCn2c(=O)[nH]c3[nH]c(-c4ccccc4C)cc3c2=O)CC1
4.71 | 5.81 | 327 | 6.86 | 29 | 6.29 | 110 | O=c1[nH]c2[nH]c(-c3ccccc3)cc2c(=O)n1CCN1CCN(c2ccccc2Cl)CC1
3.32 | 5.99 | 310 | 6.44 | 109 | 5.07 | > 2500 | COc1ccccc1-c1cc2c(=O)n(CCN3CCN(c4ccccc4Cl)CC3)c(=O)[nH]c2[nH]1
1.63 | 6.80 | 97 |  |  |  |  | COc1ccccc1-c1cc2c(=O)n(CCN3CCN(c4ccccc4OC)CC3)c(=O)[nH]c2[nH]1
